{"data": "Results pooled from the literature", "technique": "competition with immobilised ligand", "JAK3 JH1": "Tyrosine-protein kinase JAK3, JH1 (JAK3, Homo sapiens, UniProt P52333)", "JAK3": "Tyrosine-protein kinase JAK3 (JAK3, Homo sapiens, UniProt P52333)", "note": "Compare with care: the assays were run in different laboratories."}
{"Compound": "N#CC1(c2ccccn2)CCN(Cc2cc(C(=O)N3CCCC3)c(=O)n3ccccc23)CC1", "target": "JAK3 JH1", "assay": "cell-free assay", "setting": "1 µM", "remaining binding [%]": 100}
{"Compound": "C=CC(=O)N1CCC(C(=O)NCC(=O)N2CCN(c3nc(-c4cnc(N)nc4C(F)F)nc(N4CCOCC4)n3)CC2)CC1", "target": "JAK3 JH1", "assay": "binding", "setting": "1 µM", "remaining binding [%]": 88}
{"Compound": "CNC(=O)c1ccc(Nc2ncc(C(F)(F)F)c(NCc3nccnc3N(C)S(C)(=O)=O)n2)cc1", "target": "JAK3", "assay": "binding", "setting": "1 µM", "remaining binding [%]": 8.2}
{"Compound": "O=C(c1ccc(Nc2ncc(Cl)c(-c3cc4ccccc4s3)n2)cc1)N1CCC(N2CCCC2)CC1", "target": "JAK3 JH1", "assay": "binding", "setting": "1 µM", "remaining binding [%]": 0}
{"Compound": "CC1=C(C#N)C(c2ccc3c(c2)c(NC(=O)c2ccccc2C)nn3C)C(C#N)=C(C)N1", "target": "JAK3 JH1", "assay": "cell-free assay", "setting": "1 µM", "remaining binding [%]": 83}
{"Compound": "CC1CCCN1c1nccc(-c2cnn3ncccc23)n1 (stereo not shown)", "target": "JAK3 JH1", "assay": "cell-free assay", "setting": "1 µM", "remaining binding [%]": 97}
{"Compound": "CNC(=O)[C@@H]1CC[C@@H](n2c(-c3ccc4cnccc4c3)nc3ccc(C(=O)NCc4cccc(C(N)=O)c4)cc32)C1", "target": "JAK3 JH1", "assay": "binding", "setting": "1 µM", "remaining binding [%]": 100}
{"Compound": "C[C@@H]1CN(c2ccc3ncc(-c4ccc5[nH]nc(C6CC6)c5c4)n3n2)C[C@H](C)O1", "target": "JAK3", "assay": "binding", "setting": "50 nM", "remaining binding [%]": 76}
{"Compound": "O=C(NCC1CCOCC1)c1n[nH]cc1NC(=O)c1c(F)cccc1F", "target": "JAK3 JH1", "assay": "binding", "setting": "1 µM", "remaining binding [%]": 91}
{"Compound": "c1cncc(-c2cccc(Nc3nccc(NC4CCCCC4)n3)c2)c1", "target": "JAK3 JH1", "assay": "binding", "setting": "10 µM", "remaining binding [%]": 6.4}
{"Compound": "Cc1noc([C@H]2C[C@@H](c3ccc(C(F)(F)F)cc3)CN(C(=O)N3CCS(=O)(=O)C3)C2)n1", "target": "JAK3 JH1", "assay": "cell-free assay", "setting": "1 µM", "remaining binding [%]": 100}
{"Compound": "O=C(c1ccc(Nc2ncc(Cl)c(-c3ccc(Cl)s3)n2)cc1)N1CCC(N2CCCC2)CC1", "target": "JAK3 JH1", "assay": "binding", "setting": "1 µM", "remaining binding [%]": 0.3}
{"Compound": "FC(F)(F)Oc1cccc(-c2cnc3ccc(-c4ccncc4)nn23)c1", "target": "JAK3 JH1", "assay": "cell-free assay", "setting": "5 µM", "remaining binding [%]": 23}
{"Compound": "O=C(c1ccc(Nc2nccc(-c3cc4ccccc4s3)n2)cc1)N1CCC(N2CCCC2)CC1", "target": "JAK3 JH1", "assay": "binding", "setting": "1 µM", "remaining binding [%]": 0.4}
{"Compound": "CS(=O)(=O)NCC[C@H](NC(=O)c1cncc2c1cnn2-c1ccc(F)cc1)c1ccnc(S(C)(=O)=O)c1", "target": "JAK3 JH1", "assay": "cell-free assay", "setting": "1 µM", "remaining binding [%]": 100}
{"Compound": "COc1ncc2cc3ccccc3nc2c1C#N", "target": "JAK3 JH1", "assay": "cell-free assay", "setting": "5 µM", "remaining binding [%]": 63}
{"Compound": "Cc1cnn2ncc(-c3ccnc(N(C)C)n3)c2c1", "target": "JAK3 JH1", "assay": "cell-free assay", "setting": "1 µM", "remaining binding [%]": 91}
{"Compound": "Nc1c(C(=O)NCc2ccc(C(=O)NCCCC3CCCCC3)cc2)cnn1-c1ccccc1", "target": "JAK3 JH1", "assay": "cell-free assay", "setting": "0.1 µM", "remaining binding [%]": 100}
{"Compound": "N[C@@H]1CCN(c2nccc(-c3cnn4ncccc34)n2)C1", "target": "JAK3 JH1", "assay": "cell-free assay", "setting": "1 µM", "remaining binding [%]": 100}
{"Compound": "N#Cc1ccccc1CSc1nnc2c(n1)[nH]c1ccccc12", "target": "JAK3 JH1", "assay": "binding", "setting": "10 µM", "remaining binding [%]": 93}
{"Compound": "O=S(=O)(NC1CCC(c2cc(F)ccc2F)(S(=O)(=O)c2ccc(Cl)cc2)CC1)C(F)(F)F (stereo not shown)", "target": "JAK3 JH1", "assay": "cell-free assay", "setting": "1 µM", "remaining binding [%]": 100}
{"Compound": "COc1ccnn2ncc(-c3ccnc(N(C)C)n3)c12", "target": "JAK3 JH1", "assay": "cell-free assay", "setting": "1 µM", "remaining binding [%]": 94}
